These results are taken from ChEMBL document CHEMBL4041512, “Rational design of nitrofuran derivatives: Synthesis and valuation as inhibitors of Trypanosoma cruzi trypanothione reductase” (Eur J Med Chem, 2017).

Activity calls are given as the source filed them. The calls are words filed in the database; no cut-off is given here.

The target of one data set is Trypanothione reductase (Trypanosoma cruzi, UniProt P28593). Nature of the data set: Uncompetitive inhibition of Trypanosoma cruzi trypanothione reductase using […] as substrate at pH 7.5 in presence of NADPH by photometric method.
Trypanothione reductase, sequence (P28593 whole entry): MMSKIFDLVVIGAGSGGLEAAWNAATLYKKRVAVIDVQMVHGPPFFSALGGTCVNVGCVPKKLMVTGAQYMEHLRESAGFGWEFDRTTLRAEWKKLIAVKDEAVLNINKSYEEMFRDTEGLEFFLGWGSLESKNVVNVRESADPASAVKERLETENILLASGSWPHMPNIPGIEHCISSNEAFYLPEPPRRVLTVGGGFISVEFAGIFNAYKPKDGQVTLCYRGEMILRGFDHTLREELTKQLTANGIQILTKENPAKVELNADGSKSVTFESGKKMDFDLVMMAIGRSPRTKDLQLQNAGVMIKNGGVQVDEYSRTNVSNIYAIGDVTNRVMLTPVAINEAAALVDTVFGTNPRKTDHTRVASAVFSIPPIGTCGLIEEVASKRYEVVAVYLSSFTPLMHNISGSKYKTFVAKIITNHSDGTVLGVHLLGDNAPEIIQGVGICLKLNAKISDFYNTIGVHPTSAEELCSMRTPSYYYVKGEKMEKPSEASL
Conditions: not given
The method, boiled down:
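Reactions started with NADPH; compound-free reactions serve as control. Initial rates were plotted against TS₂ concentration and Ki was taken as the mean of at least three independent data sets, within ±10%.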
On to `CCCCNC(=O)c1ccc([N+](=O)[O-])o1`, for which the Ki is 315 µM.

For the compound `O=C(c1ccc([N+](=O)[O-])o1)N1CCCC1`, the Ki was found to be 187 µM.

On to `CN(C)CCNC(=O)c1ccc([N+](=O)[O-])o1`, for which the Ki came to 136 µM.

Regarding `CCC(C)NC(=O)c1ccc([N+](=O)[O-])o1` (configuration not stated), the Ki was 1180 µM.

Turning to `CC(C)(C)NC(=O)c1ccc([N+](=O)[O-])o1`, the Ki stood at 313 µM.

For the compound `CC1CS(=O)(=O)CCN1/N=C/c1ccc([N+](=O)[O-])o1` (configuration not stated) [NIFURTIMOX], the Ki was found to be 245 µM.

As for `CCCN(CCC)C(=O)c1ccc([N+](=O)[O-])o1`, the Ki was determined as 183 µM.

In the case of `CCN(CC)CCCNC(=O)c1ccc([N+](=O)[O-])o1`, the Ki came out at 128 µM.

On to `CCCNC(=O)c1ccc([N+](=O)[O-])o1`, for which the Ki turned out to be 336 µM.

On to `O=C(c1ccc([N+](=O)[O-])o1)N1CCCCC1`, for which the Ki is 282 µM.

As to `O=C(c1ccc([N+](=O)[O-])o1)N(Cc1ccccc1)Cc1ccccc1`, the Ki came out at 68 µM.

As to `O=C(NCc1ccccc1)c1ccc([N+](=O)[O-])o1`, the inhibition constant Ki amounted to 61 µM.

Take `CC(C)NC(=O)c1ccc([N+](=O)[O-])o1`: the Ki turned out to be 414 µM.

Regarding `CN(C)CCCNC(=O)c1ccc([N+](=O)[O-])o1`, the Ki was 118 µM.

Another data set deals with Trypanothione reductase (Trypanosoma cruzi) (UniProt P28593). As to the kind of experiment: Inhibition of Trypanosoma cruzi trypanothione reductase at 100 uM using […] as substrate at pH 7.5 in presence of NADPH by photometric method. The conditions noted are these: TDE = time-dependent effect.
Trypanothione reductase (Trypanosoma cruzi), sequence (P28593 whole entry, looked up): as the sequence (P28593 whole entry) above
Regarding `O=C(c1ccc([N+](=O)[O-])o1)N(Cc1ccccc1)Cc1ccccc1`, the inhibition result is “Tde”.

Consider `O=C(O)c1ccc([N+](=O)[O-])o1`, for which the inhibition result is “Tde”.

Consider `O=C(NCc1ccccc1)c1ccc([N+](=O)[O-])o1`, for which the inhibition result was “Tde”.

As to `CN(C)CCCNC(=O)c1ccc([N+](=O)[O-])o1`, the inhibition result is “Tde”.

A further data set concerns Trypanosoma cruzi. Nature of the data set: Anti-parasitic activity against Trypanosoma cruzi Dm28c epimastigotes in logarithmic phase measured after 24 to 48 hrs by resazurin assay. Format: functional.
Conditions: not given
The method, boiled down: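 Log-phase Dm28c epimastigotes at 1x10⁶ cells/ml in PBS plus 2% (w/v) glucose. Derivatives added at 0.1-100 µM final. Incubation 24-48 h, then viability read by resazurin. DMSO-only wells serve as negative control. Resazurin is also run with compound but no parasites. IC50 is the mean of at least three independent experiments, reproducible within ±10%.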
(Alamar Blue is a resazurin reagent that responds to reducing activity.)
`CCCCNC(=O)c1ccc([N+](=O)[O-])o1` displayed an IC50 of 26 µM. That is a double-digit micromolar value.

`O=C(c1ccc([N+](=O)[O-])o1)N1CCCC1` returned an IC50 of 64 µM.

`CN(C)CCNC(=O)c1ccc([N+](=O)[O-])o1` came in with a concentration for half-maximal inhibition (IC50) of 36 µM.

`CCC(C)NC(=O)c1ccc([N+](=O)[O-])o1` (configuration not stated) registered an IC50 of 23 µM.

On to `CC(C)(C)NC(=O)c1ccc([N+](=O)[O-])o1`, for which the IC50 was determined as 35 µM.

In turn, `CC1CS(=O)(=O)CCN1/N=C/c1ccc([N+](=O)[O-])o1` (configuration not stated) [NIFURTIMOX] gave an IC50 of 4 µM.

For `CCCN(CCC)C(=O)c1ccc([N+](=O)[O-])o1`, 19.6 µM corresponded to half-maximal inhibition (IC50).

The compound `CCN(CC)CCCNC(=O)c1ccc([N+](=O)[O-])o1` displayed an IC50 of 25 µM.

`CCCNC(=O)c1ccc([N+](=O)[O-])o1` registered an IC50 of 17 µM.

`O=C(c1ccc([N+](=O)[O-])o1)N1CCCCC1` displayed a half-maximal inhibitory concentration (IC50) of 103 µM.

In turn, `O=C(c1ccc([N+](=O)[O-])o1)N(Cc1ccccc1)Cc1ccccc1` registered an IC50 of 1.1 µM.

`O=C(NCc1ccccc1)c1ccc([N+](=O)[O-])o1`: the midpoint of inhibition, the IC50, lay at 15 µM.

Consider `CC(C)NC(=O)c1ccc([N+](=O)[O-])o1`, for which the IC50 was 18 µM.

In turn, `CN(C)CCCNC(=O)c1ccc([N+](=O)[O-])o1` returned an IC50 of 19 µM.

The next data set concerns HeLa. As to the kind of experiment: Cytotoxicity against human HeLa cells measured after 24 hrs by crystal violet staining based assay. The class given is cell-based.
Conditions: not given
The method, boiled down:
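HeLa cells seeded at 2.5 x 10⁴ cells/well in DMEM with 2% FBS, 24 h at 37°C, 5% CO₂. Medium replaced with compound, eight serial dilutions in duplicate, 24 h at 37°C. Cells fixed and stained with 0.75% crystal violet in 40% methanol for 10 min. Dye dissolved in 20% acetic acid and read at 540 nm, triplicate means. Untreated cells are the negative control.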
Take `CCCCNC(=O)c1ccc([N+](=O)[O-])o1`: the response was half-maximal at 152 µM (EC50).

On to `CCC(C)NC(=O)c1ccc([N+](=O)[O-])o1` (configuration not stated), for which the EC50 is 165 µM.

On to `CC1CS(=O)(=O)CCN1/N=C/c1ccc([N+](=O)[O-])o1` (configuration not stated) [NIFURTIMOX], for which it took 272 µM to reach a half-maximal effect (EC50).

On to `CCN(CC)CCCNC(=O)c1ccc([N+](=O)[O-])o1`, for which the concentration for a half-maximal effect (EC50) was 100 µM. Against the preceding compound, the EC50 is about 2.7-fold lower.

Regarding `CCCNC(=O)c1ccc([N+](=O)[O-])o1`, it took 150 µM to reach a half-maximal effect (EC50).

Consider `O=C(c1ccc([N+](=O)[O-])o1)N(Cc1ccccc1)Cc1ccccc1`, for which the EC50 worked out at 78 µM. This EC50 lies about 1.9-fold lower than the previous one.

In turn, `O=C(NCc1ccccc1)c1ccc([N+](=O)[O-])o1` displayed an EC50 of 123 µM.

As for `CC(C)NC(=O)c1ccc([N+](=O)[O-])o1`, the EC50 turned out to be 211 µM. This EC50 is about 1.7-fold higher than that of the compound before.

As to `CN(C)CCCNC(=O)c1ccc([N+](=O)[O-])o1`, a half-maximal response (EC50) required 74 µM. Compared with the last compound, the EC50 is about 2.9-fold lower.

System in a further data set: not listed separately
Nature of the data set: Selectivity index, ratio of EC50 for cytotoxicity against human HeLa cells to IC50 for anti-parasitic activity against Trypanosoma cruzi Dm28c epimastigotes. Format: toxicity, cell-based. The conditions noted are these: read-out: Selectivity Index. The method, boiled down: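 HeLa crystal violet EC50 (24 h) divided by epimastigote IC50 (resazurin, 48 h growth).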
Consider `CCCCNC(=O)c1ccc([N+](=O)[O-])o1`, for which the selectivity ratio was found to be 5.8.

`CCC(C)NC(=O)c1ccc([N+](=O)[O-])o1` (configuration not stated): the selectivity ratio was 7.2.

For `CC1CS(=O)(=O)CCN1/N=C/c1ccc([N+](=O)[O-])o1` (configuration not stated) [NIFURTIMOX], the selectivity ratio stood at 68.

As for `CCN(CC)CCCNC(=O)c1ccc([N+](=O)[O-])o1`, the selectivity ratio was found to be 4.

Consider `CCCNC(=O)c1ccc([N+](=O)[O-])o1`, for which the selectivity ratio came to 8.8.

As to `O=C(c1ccc([N+](=O)[O-])o1)N(Cc1ccccc1)Cc1ccccc1`, the selectivity ratio came to 70.1.

On to `O=C(NCc1ccccc1)c1ccc([N+](=O)[O-])o1`, for which the selectivity ratio was 8.2.

`CC(C)NC(=O)c1ccc([N+](=O)[O-])o1`: the selectivity ratio is 11.7.

Consider `CN(C)CCCNC(=O)c1ccc([N+](=O)[O-])o1`, for which the selectivity ratio stood at 3.9.

Another data set relates to Trypanosoma cruzi. As to the kind of experiment: Anti-parasitic activity against Trypanosoma cruzi Dm28c epimastigotes in logarithmic phase assessed as morphological changes at 30 uM measured after 48 hrs by resazurin assay. The class given is functional.
Conditions: not given
For the compound `O=C(O)c1ccc([N+](=O)[O-])o1`, the result was inactive.

The next data set relates to Trypanosoma cruzi. As to the kind of experiment: Potency index, ratio of nifurtimox IC50 to test compound IC50 for Trypanosoma cruzi Dm28c epimastigotes in logarithmic phase. The class given is functional.
Conditions: not given
As to `O=C(c1ccc([N+](=O)[O-])o1)N(Cc1ccccc1)Cc1ccccc1`, the “Ratio IC50” value is 4.

For orientation: Ki means the dissociation constant of the complex between target and ligand, obtained from inhibition or displacement. For orientation: IC50 means the concentration that inhibits the measured activity by half. One may read the EC50 as the concentration that produces a half-maximal response.
